# pPAFAH FP inh = inhibitors of human plasma PAF acetylhydrolase (pPAFAH); recombinant pPAFAH, FP-rhodamine probe fluorescence polarization; inhibition, % at 3.39 µM; 1.5% of 330,000 active;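 active = inhibition above the mean inhibition across the screen plus 3 SD, cut at about 25% in these data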;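 also: inhibitors block binding of the rhodamine activity-based probe so polarization drops; 0% = enzyme with DMSO and 100% = wells lacking pPAFAH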
# ARFGAP1 inh = inhibits rat ARF GTPase activating protein 1 | Q62848 | inhibition, % at 16.5 µM | 0.26% of 360,000 active | Arfgap1-stimulated ARF1 GTP hydrolysis, GDP FP detection;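 active = inhibition above a per-plate limit, mean inhibition of low control wells plus 3 SD, cut at about 25% in these data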;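 also: 0% = DMSO wells with enzyme and 100% = wells lacking Arfgap1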
# Target sequence (Q62848 1-136 limits assumed): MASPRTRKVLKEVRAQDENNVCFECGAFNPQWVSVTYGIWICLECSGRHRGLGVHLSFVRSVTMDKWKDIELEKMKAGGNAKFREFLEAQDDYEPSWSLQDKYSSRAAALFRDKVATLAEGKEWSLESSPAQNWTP
#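 Material: rat Arfgap1 GAP domain (His6, aa 1-136), purified enzyme. Also added: human ARF1(Δ1-17)-GTP substrate. Compound dosing: 16.5 µM single point, 1.26% DMSO. Timing: enzyme reaction 120 min at 25 °C after 20 min preincubation. Signal: GDP detection by fluorescence polarization. Read-out basis: percent inhibition of GAP-stimulated GDP formation, scaled between DMSO and no-Arfgap1 medians.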
# PAFAH2 inh = PAFAH2 (human) inhibition | Q99487 | recombinant PAFAH2, FP-rhodamine activity probe, fluorescence polarization | inhibition, % at 3.39 µM | 0.99% of 340,000 active;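 active = inhibition above the mean over all tested compounds plus 3 SD, cut at about 30% in these data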;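 also: inhibitors block probe labeling of enzyme so polarization drops; 0% = enzyme with DMSO and 100% = wells lacking PAFAH2 protein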
# PAFAH1B3 FP inh = inhibitors of human PAFAH1B3 | recombinant PAFAH1B3, FP-rhodamine probe, fluorescence polarization | 0.28% of 340,000 active | inhibition, % at 3.39 µM;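 active = inhibition above the screen-wide average of all tested compounds plus 3 SD, cut at about 25% in these data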;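 also: 0% = enzyme with DMSO only and 100% = wells lacking PAFAH1B3 protein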
# PAFAH1B2 inh = PAFAH1B2 (human) inhibition; recombinant PAFAH1B2, FP-rhodamine activity probe, fluorescence polarization; 1.2% of 340,000 active; inhibition, % at 3.39 µM; P68402;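 active = inhibition above the mean of all tested compounds plus 3 SD, cut at about 24% in these data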;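 also: 0% = enzyme with DMSO and 100% = wells lacking PAFAH1B2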
# ASAP1 inh = ASAP1 ArfGAP inhibition. 0.19% of 360,000 active. inhibition, % at 16.5 µM. AID 624377. Q9ULH1. ASAP1-stimulated ARF1 GTP hydrolysis, GDP FP detection; in the data active = inhibition above about 25%;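 also: 0% = vehicle with enzyme and substrate and 100% = no enzyme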
# Target sequence (Q9ULH1 325-724 limits assumed): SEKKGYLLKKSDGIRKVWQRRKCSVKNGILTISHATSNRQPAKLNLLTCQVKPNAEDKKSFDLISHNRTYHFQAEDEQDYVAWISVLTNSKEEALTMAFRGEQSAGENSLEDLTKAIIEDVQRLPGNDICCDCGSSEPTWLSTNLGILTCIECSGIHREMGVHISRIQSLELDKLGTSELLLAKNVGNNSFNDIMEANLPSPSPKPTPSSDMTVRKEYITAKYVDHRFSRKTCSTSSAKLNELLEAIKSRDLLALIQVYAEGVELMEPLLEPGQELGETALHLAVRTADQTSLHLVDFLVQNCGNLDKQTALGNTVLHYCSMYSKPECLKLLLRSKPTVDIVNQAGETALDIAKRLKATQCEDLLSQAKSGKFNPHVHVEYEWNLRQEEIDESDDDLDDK
# ASAP1 inh confirm = confirmation of human ASAP1 inhibitors; 37% of 620 active; inhibition, % at 16.5 µM; ASAP1-stimulated Arf1 GTPase, GDP fluorescence polarization; shares compounds with ASAP1 inh;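 active = mean inhibition over triplicates exceeds the hit threshold derived for the earlier primary screening run, cut at about 25% in these data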
# Starred values were filed as active, the others as inactive; · = no result shown. Rows were chosen to be rich in hits. Some 2.8% of all compounds tested hit in one or more screens of this group.
SMILES,pPAFAH FP inh,ARFGAP1 inh,PAFAH2 inh,PAFAH1B3 FP inh,PAFAH1B2 inh,ASAP1 inh,ASAP1 inh confirm
CCOC(=O)c1sc(Nc2nc3c(OC)cccc3s2)nc1C,29.5*,0.7,7.8,8.1,-0.1,25.4*,14.3
Cc1cc(N2CCN(C)CC2)nc2ccc(NC(=O)CCC3CCCC3)cc12,11.5,23.6,9.6,7.8,7.2,27.8*,39.4*
CCOc1cc(N2CCC(O)CC2)ccc1Nc1ncc2c(n1)N(C)c1ccccc1C(=O)N2C,·,-12.7,·,·,·,8.5,·
O=C(COC(=O)c1ccccc1Cl)Nc1cccnc1Cl,0.3,0.2,7.7,6.2,-0.7,9.3,·
CN(C)S(=O)(=O)c1ccc(C(=O)OCc2nnc(-c3ccccc3)o2)cc1,0.1,-4.5,4.4,3.2,4.2,12.7,·
CCC(C)(C)NC(=O)C(c1ccc(OC)cc1)N(C(=O)CCC(=O)Nc1cc(C)on1)c1ccccc1OC (centres undefined),4.0,-1.4,-0.2,5.2,2.4,27.1*,5.3
C#CCNC(=O)C[C@@H]1C[C@@]2(C(=O)OCC)CCC=C2N(CCC2=CCCCC2)C1=O,·,-6.2,·,·,·,6.2,·
Cc1ccc(Cc2c(C(C)(C)C)nc3cc(C)c(Br)c(C)n23)cc1,·,-4.3,·,·,·,8.9,·
O=C(Cc1ccc(Cl)cc1)OCc1nnc(-c2ccccc2)o1,12.2,9.6,-0.6,-4.4,6.1,2.1,·
Cc1ccc(N(C)S(=O)(=O)c2ccc3[nH]cc(C(=O)NCCCN4CCOCC4)c(=O)c3c2)cc1C,2.3,-4.6,-0.5,5.7,2.4,30.1*,4.7
Cc1ccc(CN2C(=O)C(F)(F)Oc3ccc(C)cc32)cc1,·,-5.3,·,·,·,-5.8,·
Cc1ccc(Nc2nc(NCCO)c3ccccc3n2)cc1C,8.5,18.1,4.1,2.4,3.6,28.4*,6.2
O=C(COc1c(F)c(F)c(C(F)(F)F)c(F)c1F)Nc1ccc(N2CCOCC2)c(Cl)c1,8.1,6.1,4.0,3.7,0.4,25.0*,7.2
O=C1C=CC(=O)N1c1cccc2cccnc12,·,2.5,1.0,10.5,4.0,25.2*,3.2
COc1nccc(Nc2ccccc2)c1C#N,6.3,1.0,11.6,5.2,3.1,28.4*,5.3
CC1=C(SCc2ccccc2)C(=O)c2ccccc2C1=O,·,9.2,45.8*,48.4*,22.5,31.8*,10.7
O=c1[nH]c(Nc2ccccn2)cc2ccccc12,9.0,-2.4,-0.5,8.9,1.8,21.1,·
O=C(NCc1ccco1)C12CN(Cc3ccccc3)CC1C(c1cccc([N+](=O)[O-])c1)=NO2 (centres undefined),2.4,0.3,0.9,1.9,4.4,24.8*,7.9
CCc1ccc(CCOc2ccc(CC3SC(=O)NC3=O)cc2)nc1 (centres undefined),4.1,12.5,-9.4,5.5,0.6,25.1*,2.5
Cc1cc(C)c(C#N)c(SCc2cn3c(C)cccc3n2)n1,-1.9,18.5,3.9,7.8,3.3,24.7*,18.5
COc1cccc(-c2cnc3c(NC=O)cc(-c4ccc(N5CCN(C)CC5)cc4)cn23)c1,·,17.9,·,·,·,36.1*,75.6*
CCCCOc1cccc(-c2cc(C(=O)NNC(=S)NCC)c3ccccc3n2)c1,20.7,3.6,7.9,4.0,5.1,5.1,·
C[C@H](CO)N1C[C@H](C)[C@H](CN(C)S(=O)(=O)c2ccc(-n3cccn3)cc2)OCc2cnnn2CCCC1=O,·,4.8,·,·,·,-0.3,·
O=C(N/N=C/c1ccc([N+](=O)[O-])cc1)c1ccc(COc2ccccc2-c2ccccc2)cc1,-4.5,0.8,16.9,-3.7,-0.9,31.1*,81.1*
Cc1onc(-c2ccccc2)c1C(=O)N1CCCC(C)(C(=O)NS(=O)(=O)C2CC2)C1 (centres undefined),·,2.2,·,·,·,6.6,·
SMILES,pPAFAH FP inh,ARFGAP1 inh,PAFAH2 inh,PAFAH1B3 FP inh,PAFAH1B2 inh,ASAP1 inh,ASAP1 inh confirm
NS(=O)(=O)c1ccc(CCNc2nc3c(-c4cccc(F)c4)nnn3c3ccccc23)cc1,1.0,0.2,-28.3,-33.5,-18.4,55.4*,87.6*
O=C(O)c1cc(NS(=O)(=O)c2cccc3ccccc23)ccc1O,6.7,-10.5,-1.3,-0.5,5.7,10.7,·
COc1cc(O)cc(/C=C/c2ccccc2)c1,·,4.0,-2.7,6.3,-1.8,26.6*,9.0
C/C(=N/NS(=O)(=O)c1ccc(C)cc1)c1ccc(NC(=O)C(F)(F)F)cc1,16.9,2.4,-8.6,1.7,2.6,25.2*,7.8
C=CCOC(=O)Nc1nc(CCNC(=O)OCc2ccccc2)c(C(=O)O)s1,·,12.7,·,·,·,4.5,·
O=C(Nc1ccc2ccccc2c1)C(=O)C1C(=O)Nc2ccccc21 (centres undefined),6.8,-11.0,·,·,·,25.1*,-4.4
Cc1ccc(Nc2cc(C)c3c(O)cccc3n2)cc1C,16.4,9.0,16.7,9.8,4.4,29.9*,17.7
CCc1c(-c2ccc(Br)cc2)ncn1Cc1cccc(-c2ccccc2)c1,·,8.1,·,·,·,-4.1,·
CCOc1ccccc1OCCCC(=O)N1CCN(S(=O)(=O)c2ccc(C)cc2C)CC1,4.8,16.1,-1.9,3.3,3.5,-6.4,·
COc1ccccc1NS(=O)(=O)c1ccc(C)c(C(=O)Nc2cc(C)on2)c1,2.0,1.6,-0.4,-1.4,0.8,26.0*,7.5
Cc1ccccc1-c1cc2nc(NCCN3CCCC3)n(C)c(=O)c2s1,·,10.3,·,·,·,-11.4,·
Cc1nc(SCC(=O)Nc2c(C)nn(C)c2C)c2cnn(-c3ccccc3)c2n1,4.2,6.1,-6.5,7.0,8.2,25.1*,5.0
O=C(COC(=O)c1ccc(F)cc1F)Nc1ccc(S(=O)(=O)N2CCOCC2)cc1,·,4.2,·,·,·,2.1,·
C=CCn1c(=O)/c(=C2/Sc3cc(OC)ccc3N2C)s/c1=C1\C(=O)N(CC)C(=S)N1C,4.9,·,·,·,·,·,·
C=CCN(C/C(=N\O)c1sc(C(=O)OCC)nc1C)c1cccc(Br)c1,-1.4,6.8,-3.3,-4.8,-0.4,25.7*,15.3
N#C/C(=C\c1ccc([N+](=O)[O-])o1)c1nc2ccccc2[nH]1,7.7,-4.4,·,·,·,29.2*,21.7
O=C1[C@@H]2CSCN2C(=O)CN1Cc1c(F)cccc1Cl,5.1,-1.8,1.4,-0.3,5.8,26.5*,-5.7
COc1ccc(NS(=O)(=O)c2ccc(N3C(=O)CCC3=O)cc2)cc1,12.3,4.4,2.8,11.4,6.3,-12.2,·
Cc1ccc(S(=O)(=O)CC(=O)Nc2cc(C)on2)cc1,-0.5,21.2,4.3,5.4,5.8,9.5,·
